Experimental data as given in ChEMBL document CHEMBL2157910, “Structure-activity relationship studies of 4-benzyl-1H-pyrazol-3-yl β-d-glucopyranoside derivatives as potent and selective sodium glucose co-transporter 1 (SGLT1) inhibitors with therapeutic activity on postprandial hyperglycemia” (Bioorg Med Chem, 2012).
In brackets after ≈: the same amount, converted by molar mass. Activity calls are given as the source filed them. The rule behind the calls is not given here.

Experiments:
[1] = molecular target: T1, Sodium/glucose cotransporter 2 (Homo sapiens, UniProt P31639); assay: Inhibition of human SGLT2 expressed in COS7 cells assessed as reduction of [14C]-AMG uptake; format: cell-based, COS-7
T1 sequence (P31639 whole entry): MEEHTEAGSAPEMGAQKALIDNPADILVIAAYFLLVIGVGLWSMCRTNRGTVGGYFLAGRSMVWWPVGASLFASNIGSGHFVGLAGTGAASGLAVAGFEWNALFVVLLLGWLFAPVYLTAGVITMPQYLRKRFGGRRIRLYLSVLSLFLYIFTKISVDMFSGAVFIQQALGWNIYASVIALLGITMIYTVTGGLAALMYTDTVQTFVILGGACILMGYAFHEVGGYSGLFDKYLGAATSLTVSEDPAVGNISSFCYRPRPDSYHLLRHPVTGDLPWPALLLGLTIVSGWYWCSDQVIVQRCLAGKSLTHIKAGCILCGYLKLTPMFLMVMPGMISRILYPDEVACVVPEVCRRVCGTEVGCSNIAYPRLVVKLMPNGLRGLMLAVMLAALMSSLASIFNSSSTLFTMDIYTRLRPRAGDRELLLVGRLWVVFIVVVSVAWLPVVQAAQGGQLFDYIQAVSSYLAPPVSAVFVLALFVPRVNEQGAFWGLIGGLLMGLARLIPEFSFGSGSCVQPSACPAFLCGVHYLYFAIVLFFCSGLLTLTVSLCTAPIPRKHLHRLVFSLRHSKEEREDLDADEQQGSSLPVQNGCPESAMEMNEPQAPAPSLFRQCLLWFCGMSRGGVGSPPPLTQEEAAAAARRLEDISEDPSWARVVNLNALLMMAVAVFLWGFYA

[2] = molecular target: T2, Sodium/glucose cotransporter 1 (Rattus norvegicus, UniProt P53790); assay: Inhibition of rat SGLT1 expressed in COS7 cells assessed as reduction of [14C]-AMG uptake; format: cell-based, COS-7
T2 sequence (P53790 whole entry): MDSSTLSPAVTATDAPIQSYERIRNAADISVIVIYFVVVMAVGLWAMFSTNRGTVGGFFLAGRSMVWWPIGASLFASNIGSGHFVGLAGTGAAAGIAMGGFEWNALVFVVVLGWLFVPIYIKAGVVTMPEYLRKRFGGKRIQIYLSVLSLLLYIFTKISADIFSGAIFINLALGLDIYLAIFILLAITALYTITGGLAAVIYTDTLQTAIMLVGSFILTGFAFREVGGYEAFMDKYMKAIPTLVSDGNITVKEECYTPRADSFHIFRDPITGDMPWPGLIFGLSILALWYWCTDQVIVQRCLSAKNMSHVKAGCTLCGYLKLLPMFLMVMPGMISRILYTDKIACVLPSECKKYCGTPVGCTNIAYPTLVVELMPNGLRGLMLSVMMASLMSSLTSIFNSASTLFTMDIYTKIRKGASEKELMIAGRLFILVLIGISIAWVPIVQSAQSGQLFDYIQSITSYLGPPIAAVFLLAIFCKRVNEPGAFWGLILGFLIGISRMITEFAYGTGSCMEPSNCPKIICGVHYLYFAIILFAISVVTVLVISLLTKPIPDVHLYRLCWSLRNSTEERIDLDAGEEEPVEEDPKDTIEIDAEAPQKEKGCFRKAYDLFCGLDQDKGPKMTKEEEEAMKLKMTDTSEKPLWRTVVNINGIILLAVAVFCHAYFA

[3] = molecular target: T3, Sodium/glucose cotransporter 2 (Rattus norvegicus, UniProt P53792); assay: Inhibition of rat SGLT2 expressed in COS7 cells assessed as reduction of [14C]-AMG uptake; format: cell-based, COS-7
T3 sequence (P53792 whole entry): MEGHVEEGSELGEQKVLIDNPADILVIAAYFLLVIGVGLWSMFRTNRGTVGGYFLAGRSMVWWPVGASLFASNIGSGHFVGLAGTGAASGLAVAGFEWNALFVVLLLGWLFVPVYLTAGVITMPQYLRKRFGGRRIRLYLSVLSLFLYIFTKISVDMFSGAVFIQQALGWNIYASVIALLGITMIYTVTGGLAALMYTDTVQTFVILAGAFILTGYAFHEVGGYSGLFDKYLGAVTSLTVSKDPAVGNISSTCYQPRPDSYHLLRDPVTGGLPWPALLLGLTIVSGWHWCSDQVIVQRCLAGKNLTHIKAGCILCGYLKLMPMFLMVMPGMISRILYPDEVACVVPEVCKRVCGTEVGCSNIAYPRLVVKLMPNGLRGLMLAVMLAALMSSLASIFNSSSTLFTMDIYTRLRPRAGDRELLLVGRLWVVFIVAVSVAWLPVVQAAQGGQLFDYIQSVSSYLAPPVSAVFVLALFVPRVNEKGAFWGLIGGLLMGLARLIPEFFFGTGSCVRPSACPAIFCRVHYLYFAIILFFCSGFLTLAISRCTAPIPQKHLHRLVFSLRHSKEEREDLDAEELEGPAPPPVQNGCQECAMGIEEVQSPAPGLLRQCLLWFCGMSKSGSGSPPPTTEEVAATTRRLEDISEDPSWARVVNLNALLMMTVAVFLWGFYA

[4] = Metabolic stability of the compound in rat intestinal microsomes assessed as compound remaining at 50 uM after 30 mins; format: ADME, Intestine; conditions: for remaining at 0.5 h, 50 µM: intestinal microsomes, read-out: Stability; for Stability: microsomes, 0.5 h, 50 µM
How it was run: (§1)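 50 µM final compound incubated at 37 °C with 0.8 mg/mL rat intestinal microsomes, 1 mg/mL NADPH, 50 mM ammonium acetate (pH 5.0) and 10 mM MgCl2. Levels measured by LC–MS at 0, 30 and 60 min; reported as % remaining relative to 0 min.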

[5] = Metabolic stability of the compound in rat intestinal microsomes assessed as compound remaining at 50 uM after 60 mins; format: ADME, Intestine; conditions: for remaining at 1 h, 50 µM: intestinal microsomes, read-out: Stability; for Stability: microsomes, 1 h, 50 µM; how it was run: as §1
[6] = Solubility of the compound in distilled water; format: physicochemical
How it was run: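 Solubility measured in distilled water, with filtrate concentration quantified by HPLC.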

Rattus norvegicus [7] = assay: Antihyperglycemic activity in po dosed Wistar rat streptozotocin-nicotinamide-induced diabetic model assessed as reduction of plasma glucose level after 1 hr by oral mixed carbohydrate tolerance test; format: functional, organism-based
How it was run: (§2)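 Male Wistar rats (8 weeks) given nicotinamide 230 mg/kg i.p., then streptozotocin 85 mg/kg i.v. 15 min later; after 1 week, rats above 250 mg/dL plasma glucose at 1 h in a 2 g/kg glucose tolerance test were used. Overnight-fasted rats were dosed orally in 0.5% CMC, then immediately loaded with 2 g/kg starch/sucrose/lactose (6:3:1). Plasma glucose by glucose oxidase; n = 7; Dunnett's test versus vehicle.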

Rattus norvegicus [8] = assay: Toxicity in Wistar rat streptozotocin-nicotinamide-induced diabetic model assessed as soft feces at 1 to 10 mg/kg, po; format: organism-based; design: dose 1-10 mg/kg, route oral; conditions: in vivo
Rattus norvegicus [9] = assay: Toxicity in Wistar rat streptozotocin-nicotinamide-induced diabetic model assessed as diarrhea at 1 to 10 mg/kg, po; format: organism-based; design: dose 1-10 mg/kg, route oral; conditions: in vivo
Rattus norvegicus [10] = assay: Toxicity in Wistar rat assessed as overnight urinary glucose excretion at 10 mg/kg, po; format: organism-based, Urine; design: dose 10 mg/kg, route oral; conditions: in vivo
How it was run: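 Male Wistar rats (8 weeks) in metabolic cages, fasted 08:00 to next morning. At 16:00 they received 10 mg/kg orally in 0.5% CMC or vehicle, and urine was collected until 08:00. Urine glucose by glucose oxidase; n = 5; F-test then Student's t or Welch's test versus vehicle.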

Rattus norvegicus [11] = assay: Antihyperglycemic activity in Wistar rat streptozotocin-nicotinamide-induced diabetic model assessed as reduction of plasma glucose level at 1 mg/kg, po after 1 hr by oral mixed carbohydrate tolerance test; format: functional, organism-based; design: dose 1 mg/kg; how it was run: as §2

Compound	IC50 [1] [µM]	other results
CC(C)c1[nH]nc(O[C@@H]2O[C@H](CO)[C@@H](O)[C@H](O)[C@H]2O)c1Cc1ccccc1C#N	65.7	–
CC(C)c1[nH]nc(O[C@@H]2O[C@H](CO)[C@@H](O)[C@H](O)[C@H]2O)c1Cc1ccc(C#N)cc1	3.58	–
CC(C)(C)c1[nH]nc(O[C@@H]2O[C@H](CO)[C@@H](O)[C@H](O)[C@H]2O)c1Cc1ccccc1OCc1ccccc1	64.7	–
CCc1[nH]nc(O[C@@H]2O[C@H](CO)[C@@H](O)[C@H](O)[C@H]2O)c1Cc1ccccc1OCc1ccccc1	13.9	–
Cc1[nH]nc(O[C@@H]2O[C@H](CO)[C@@H](O)[C@H](O)[C@H]2O)c1Cc1ccccc1OCc1ccccc1	5.01	–
CC(C)c1[nH]nc(O[C@@H]2O[C@H](CO)[C@@H](O)[C@H](O)[C@H]2O)c1Cc1ccccc1O	75.9	–
Cc1ccc(Cc2c(O[C@@H]3O[C@H](CO)[C@@H](O)[C@H](O)[C@H]3O)n[nH]c2C(C)C)c(C)c1	6.01	IC50 [2]: 0.067 µM; IC50 [3]: 4.65 µM; remaining at 0.5 h, 50 µM [4]: 91%; remaining at 1 h, 50 µM [5]: 67%; solubility [6]: 3700 µg/mL (≈ 9.1 mM); Activity (Rattus norvegicus [7]): Dose-dependent effect; Activity (Rattus norvegicus [8]): Non-toxic; Activity (Rattus norvegicus [9]): Non-toxic; Activity (Rattus norvegicus [10]): 0.8 mg
CC(C)c1[nH]nc(O[C@@H]2O[C@H](CO)[C@@H](O)[C@H](O)[C@H]2O)c1Cc1ccccc1	2.02	solubility [6]: 19000 µg/mL (≈ 50.2 mM)
OC[C@H]1O[C@@H](Oc2n[nH]c(C(F)(F)F)c2Cc2ccccc2OCc2ccccc2)[C@H](O)[C@@H](O)[C@@H]1O	14	IC50 [2]: 0.227 µM; IC50 [3]: 40.8 µM; Stability [4]: Unstable; Stability [5]: Unstable
Cc1cc(O)ccc1Cc1c(C(C)C)n[nH]c1O[C@@H]1O[C@H](CO)[C@@H](O)[C@H](O)[C@H]1O	6.89	IC50 [2]: 0.183 µM; IC50 [3]: 4.37 µM
COc1ccccc1Cc1c(O[C@@H]2O[C@H](CO)[C@@H](O)[C@H](O)[C@H]2O)n[nH]c1C(C)C	204	–
OC[C@H]1O[C@@H](Oc2[nH]nc(C(F)(F)F)c2Cc2cccc(OCc3ccccc3)c2)[C@H](O)[C@@H](O)[C@@H]1O	5.68	–
Cc1ccc(Cc2c(O[C@@H]3O[C@H](CO)[C@@H](O)[C@H](O)[C@H]3O)n[nH]c2C(C)C)cc1	0.231	–
O=C(CCc1ccc(O)cc1)c1c(O)cc(O)cc1O[C@@H]1O[C@H](CO)[C@@H](O)[C@H](O)[C@H]1O [PHLORIZIN]	–	IC50 [3]: 0.096 µM; Stability [4]: Unstable; Stability [5]: Unstable; Activity (Rattus norvegicus [11]): inactive
OC[C@H]1O[C@@H](Oc2n[nH]c(C(F)(F)F)c2Cc2ccc(OCc3ccccc3)cc2)[C@H](O)[C@@H](O)[C@@H]1O	0.007	–
OC[C@H]1O[C@@H](Oc2[nH]nc(C(F)(F)F)c2Cc2ccc(O)cc2)[C@H](O)[C@@H](O)[C@@H]1O	0.154	–
CC(C)c1[nH]nc(O[C@@H]2O[C@H](CO)[C@@H](O)[C@H](O)[C@H]2O)c1Cc1ccccc1OCc1ccccc1	74	IC50 [2]: 0.308 µM; IC50 [3]: 100 µM; remaining at 0.5 h, 50 µM [4]: 71%; remaining at 1 h, 50 µM [5]: 51%; solubility [6]: 240 µg/mL (≈ 0.495 mM); Activity (Rattus norvegicus [10]): 0.4 mg
CC(C)c1n[nH]c(O[C@@H]2O[C@H](CO)[C@@H](O)[C@H](O)[C@H]2O)c1Cc1ccccc1F	1.39	–
CCOC(=O)OC[C@H]1O[C@@H](Oc2ccccc2Cc2ccc(OC)cc2)[C@H](O)[C@@H](O)[C@@H]1O [SERGLIFLOZIN ETABONATE]	–	Activity (Rattus norvegicus [10]): 53.3 mg
Cc1ccccc1Cc1c(C(C)C)n[nH]c1O[C@@H]1O[C@H](CO)[C@@H](O)[C@H](O)[C@H]1O	18.5	–
Cc1cc(O)ccc1Cc1c(O[C@@H]2O[C@H](CO)[C@@H](O)[C@H](O)[C@H]2O)n[nH]c1C(C)C	–	Activity (Rattus norvegicus [7]): Dose-dependent effect

Second part, led by results:

IC50 [1] [µM]	Compound	other results
2.79	OC[C@H]1O[C@@H](Oc2[nH]nc(C(F)(F)F)c2Cc2cccc(O)c2)[C@H](O)[C@@H](O)[C@@H]1O	–
0.342	OC[C@H]1O[C@@H](Oc2n[nH]c(C(F)(F)F)c2Cc2ccccc2)[C@H](O)[C@@H](O)[C@@H]1O	–
156	OC[C@H]1O[C@@H](Oc2n[nH]c(C3CC3)c2Cc2ccccc2OCc2ccccc2)[C@H](O)[C@@H](O)[C@@H]1O	–
13.3	CC(C)c1[nH]nc(O[C@@H]2O[C@H](CO)[C@@H](O)[C@H](O)[C@H]2O)c1Cc1cccc(O)c1	–
4.14	CC(C)c1[nH]nc(O[C@@H]2O[C@H](CO)[C@@H](O)[C@H](O)[C@H]2O)c1Cc1ccc(F)cc1	–
0.377	COc1ccc(Cc2c(O[C@@H]3O[C@H](CO)[C@@H](O)[C@H](O)[C@H]3O)n[nH]c2C(C)C)cc1	–
60.5	CC(C)c1n[nH]c(O[C@@H]2O[C@H](CO)[C@@H](O)[C@H](O)[C@H]2O)c1Cc1ccccc1C(F)(F)F	–
14.9	OC[C@H]1O[C@@H](Oc2n[nH]c(C(F)(F)F)c2Cc2ccccc2O)[C@H](O)[C@@H](O)[C@@H]1O	–
0.285	CC(C)c1[nH]nc(O[C@@H]2O[C@H](CO)[C@@H](O)[C@H](O)[C@H]2O)c1Cc1ccc(O)cc1	–
14.1	CCc1ccccc1Cc1c(O[C@@H]2O[C@H](CO)[C@@H](O)[C@H](O)[C@H]2O)n[nH]c1C(C)C	–
0.068	CCc1ccc(Cc2c(C(C)C)n[nH]c2O[C@@H]2O[C@H](CO)[C@@H](O)[C@H](O)[C@H]2O)cc1	–
5.98	Cc1cccc(Cc2c(O[C@@H]3O[C@H](CO)[C@@H](O)[C@H](O)[C@H]3O)n[nH]c2C(C)C)c1	–
